Measured values from ChEMBL document CHEMBL1137087, “Discovery of novel 2,8-diazaspiro[4.5]decanes as orally active glycoprotein IIb-IIIa antagonists” (J Med Chem, 2004).
Values joined by “and” are separate entries in the source; they are usually repeats but may differ in a detail not shown here. Equal values may be shown once.

Key:
[1] = target: Integrin alpha-IIb/beta-3 (Homo sapiens, UniProt P05106+P08514); experiment: Tested for inhibition of the binding of fibrinogen to purified human GPIIb-IIIa in a 96-well format (ELISA assay); assay type: protein-complex assay
Integrin alpha-IIb/beta-3, sequence (P05106 27-788 limits assumed): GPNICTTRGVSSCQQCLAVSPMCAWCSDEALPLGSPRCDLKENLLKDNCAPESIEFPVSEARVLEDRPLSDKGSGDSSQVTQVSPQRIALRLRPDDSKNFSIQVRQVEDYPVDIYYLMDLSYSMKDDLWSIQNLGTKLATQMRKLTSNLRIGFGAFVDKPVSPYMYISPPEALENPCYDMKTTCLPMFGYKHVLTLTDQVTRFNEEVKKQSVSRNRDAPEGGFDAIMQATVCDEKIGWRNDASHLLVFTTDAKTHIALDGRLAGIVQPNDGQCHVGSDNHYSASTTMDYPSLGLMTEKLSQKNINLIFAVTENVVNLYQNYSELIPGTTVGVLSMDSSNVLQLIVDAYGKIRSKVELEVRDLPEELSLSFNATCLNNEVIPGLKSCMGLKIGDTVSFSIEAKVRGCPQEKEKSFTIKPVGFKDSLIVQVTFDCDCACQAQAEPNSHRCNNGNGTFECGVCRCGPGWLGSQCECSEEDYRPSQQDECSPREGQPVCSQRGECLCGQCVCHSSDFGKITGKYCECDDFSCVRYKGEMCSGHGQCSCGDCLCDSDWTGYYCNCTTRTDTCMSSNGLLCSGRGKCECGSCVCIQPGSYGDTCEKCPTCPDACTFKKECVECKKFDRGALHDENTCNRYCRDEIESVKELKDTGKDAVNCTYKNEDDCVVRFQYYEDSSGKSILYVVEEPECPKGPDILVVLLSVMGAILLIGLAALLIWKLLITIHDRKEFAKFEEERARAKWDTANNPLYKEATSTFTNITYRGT
Integrin alpha-IIb/beta-3, sequence (P08514 32-887 limits assumed): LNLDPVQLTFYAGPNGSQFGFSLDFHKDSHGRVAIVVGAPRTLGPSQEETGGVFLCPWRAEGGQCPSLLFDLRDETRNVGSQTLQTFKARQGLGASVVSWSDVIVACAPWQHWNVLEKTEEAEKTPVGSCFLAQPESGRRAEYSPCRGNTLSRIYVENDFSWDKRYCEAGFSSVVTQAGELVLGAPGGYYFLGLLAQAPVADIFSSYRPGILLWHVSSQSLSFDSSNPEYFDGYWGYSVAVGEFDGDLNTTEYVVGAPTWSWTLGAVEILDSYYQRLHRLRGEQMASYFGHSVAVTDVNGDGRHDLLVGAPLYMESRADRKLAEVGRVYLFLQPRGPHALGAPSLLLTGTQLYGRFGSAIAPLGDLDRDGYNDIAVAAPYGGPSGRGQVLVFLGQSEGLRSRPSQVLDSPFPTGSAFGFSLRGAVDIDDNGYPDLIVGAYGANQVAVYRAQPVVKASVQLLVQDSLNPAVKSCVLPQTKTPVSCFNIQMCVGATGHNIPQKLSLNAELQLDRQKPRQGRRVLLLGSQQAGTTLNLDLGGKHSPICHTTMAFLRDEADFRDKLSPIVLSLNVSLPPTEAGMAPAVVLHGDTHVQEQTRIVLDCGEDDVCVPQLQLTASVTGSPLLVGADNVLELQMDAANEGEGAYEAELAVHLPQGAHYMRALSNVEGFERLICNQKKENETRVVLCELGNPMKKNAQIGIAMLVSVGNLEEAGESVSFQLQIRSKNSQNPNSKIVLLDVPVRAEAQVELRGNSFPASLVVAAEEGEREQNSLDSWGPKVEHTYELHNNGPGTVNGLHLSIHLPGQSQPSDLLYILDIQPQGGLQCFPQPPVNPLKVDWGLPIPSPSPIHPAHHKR
Integrin alpha-IIb/beta-3, sequence (P08514 891-1039 limits assumed): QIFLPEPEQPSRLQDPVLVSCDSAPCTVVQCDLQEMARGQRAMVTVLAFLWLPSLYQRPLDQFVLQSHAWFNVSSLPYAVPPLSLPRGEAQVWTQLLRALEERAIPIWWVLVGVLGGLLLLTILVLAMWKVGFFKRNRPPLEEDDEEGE
Method in brief: (§1)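 Purified GPIIb-IIIa or vitronectin receptor, 0.5 μg/well, coated overnight at 4 °C, BSA-blocked. Compound plus 10 nM biotinylated ligand added in triplicate, 2 h at room temperature, pH 7.4 Tris with CaCl2 and BSA.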

[2] = (§2) Area under curve was determined after oral administration in rats; assay type: ADME, organism-based; parameters: concentration or dose not given beside the values; settings: rat, in vivo
Method in brief: (§3)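 Sprague Dawley rats instrumented 2 days before, conscious; prodrug in water given orally and free acid in 50% PEG-300 intravenously, 1 mg/kg each, six rats per group. Serial blood sampling on EDTA or citrate; plasma deproteinized with acetonitrile plus internal standard, filtered. AUC, Cmax and t1/2β from mean concentration–time curves; F = oral AUC / iv AUC.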

[3] = test system: Mus musculus; experiment: Compound was tested for bleeding time in mice at a dose of 100 mg/kg vs DMSO (vehicle); assay type: functional
Method in brief: (§4)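 Anesthetized female C57/bl mice given an iv tail-vein bolus in 10% DMSO in water (~150 μL); vehicle controls received DMSO. Tail transected 2 mm from the tip and immersed in 37 °C normal saline. Bleeding time recorded to cessation of flow by visual inspection, up to 900 s.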

[4] = test system: Mus musculus; experiment: Compound was tested for bleeding time in mice at a dose of 10 mg/kg vs DMSO (vehicle); assay type: functional; method in brief: as §4
[5] = test system: Mus musculus; experiment: Compound was tested for bleeding time in mice at a dose of 50 mg/kg vs DMSO (vehicle); assay type: functional; method in brief: as §4
[6] = test system: Mus musculus; experiment: Compound was tested for bleeding time in mice at a dose of 40 mg/kg vs DMSO (vehicle); assay type: functional; method in brief: as §4
[7] = Clearance of the drug was measured in cynomolgus; assay type: ADME; settings: cercopithecidae, in vivo; read-out: CI
Method in brief: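 Fasted, chair-restrained cynomolgus monkeys. Active acid given as a 15 min iv infusion in 50% PEG-300 diluted with plasmalyte; prodrug given a week later in water by nasogastric tube to the same animals. EDTA plasma sampled over 0–48 h and assayed by LC/MS/MS. t1/2β taken from the terminal log-linear phase; Vz = dose/(AUCINF·λz); F corrected for molecular weight and dose.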

[8] = organism: Canis familiaris; experiment: Clearance of the drug was measured in the plasma of dog; assay type: ADME, organism-based, Canis lupus familiaris; settings: in vivo
Method in brief: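 Fasted male beagle dogs (n = 4): prodrug at 1 mg/kg orally, active drug intravenously. Plasma drug measured by LC/MS/MS. t1/2β from the linear portion of the log concentration–time curve; Vz = dose/(AUCINF·λz); F corrected for molecular weight and dose differences.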

[9] = as §2; assay type: ADME, organism-based; settings: rat, in vivo; method in brief: as §3
[10] = Inhibition of Human umbilical vein endothelial cells (HUVEC) adhesion to Vitronectin; assay type: cell-based
[11] = target: Integrin alpha-V/beta-3 (Homo sapiens, UniProt P05106+P06756); experiment: Inhibition of vitronectin binding to Vitronectin receptor (alpha V beta 3); assay type: protein-complex assay
Integrin alpha-V/beta-3, sequence (P05106 27-788 limits assumed): as the sequence (P05106 27-788 limits assumed) above
Integrin alpha-V/beta-3, sequence (P06756 31-889 limits assumed): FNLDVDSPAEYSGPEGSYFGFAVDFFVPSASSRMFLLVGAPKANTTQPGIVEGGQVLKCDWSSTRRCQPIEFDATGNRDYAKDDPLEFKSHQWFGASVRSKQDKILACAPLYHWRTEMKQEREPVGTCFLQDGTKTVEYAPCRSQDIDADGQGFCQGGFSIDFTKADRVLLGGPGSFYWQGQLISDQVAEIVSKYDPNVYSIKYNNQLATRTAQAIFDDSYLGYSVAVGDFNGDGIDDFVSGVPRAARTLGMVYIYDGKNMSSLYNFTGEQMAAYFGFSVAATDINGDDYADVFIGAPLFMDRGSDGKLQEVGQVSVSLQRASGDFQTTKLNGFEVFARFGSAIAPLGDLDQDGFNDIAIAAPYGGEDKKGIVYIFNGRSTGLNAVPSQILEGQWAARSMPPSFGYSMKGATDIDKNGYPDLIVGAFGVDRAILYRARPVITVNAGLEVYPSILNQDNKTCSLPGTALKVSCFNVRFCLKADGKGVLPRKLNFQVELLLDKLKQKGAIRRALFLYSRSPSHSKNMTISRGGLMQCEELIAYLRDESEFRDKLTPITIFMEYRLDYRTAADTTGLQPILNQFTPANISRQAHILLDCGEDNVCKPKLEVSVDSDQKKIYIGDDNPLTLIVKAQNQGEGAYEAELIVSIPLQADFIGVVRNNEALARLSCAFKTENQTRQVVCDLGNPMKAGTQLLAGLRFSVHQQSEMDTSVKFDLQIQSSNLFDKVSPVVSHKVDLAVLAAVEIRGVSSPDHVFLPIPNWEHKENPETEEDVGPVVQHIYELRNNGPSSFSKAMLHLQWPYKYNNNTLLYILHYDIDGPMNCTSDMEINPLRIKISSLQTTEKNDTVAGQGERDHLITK
Integrin alpha-V/beta-3, sequence (P06756 891-1048 limits assumed): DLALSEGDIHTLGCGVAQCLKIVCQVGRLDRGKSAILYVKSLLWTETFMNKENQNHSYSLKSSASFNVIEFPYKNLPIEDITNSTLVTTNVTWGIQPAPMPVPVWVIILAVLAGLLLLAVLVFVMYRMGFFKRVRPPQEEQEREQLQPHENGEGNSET
Method in brief: as §1, with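 “BSA. Detected by anti-biotin alkaline phosphatase conjugate, read at 405 nm; BSA-well binding subtracted; IC50 from three experiments.” for “BSA.”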

[12] = Inhibition of Human umbilical vein endothelial cells (HUVEC) adhesion to fibronectin; assay type: cell-based
[13] = organism: Rattus norvegicus; experiment: Bioavailability in rat; assay type: ADME, organism-based; settings: in vivo; method in brief: as §3
[14] = Inhibition of Human umbilical vein endothelial cells (HUVEC) adhesion to vitronectin; assay type: cell-based

SMILES | IC50 [1] | also measured
CCOC(=O)CCNC(=O)N1CCC2(CC1)CN(c1ccc(C(=N)NO)cc1)C(=O)N2C |  | AUC [2]: 24 ng·h/mL
N=C(N)c1ccc(N2CC3(CCN(C(=O)CC(=O)O)CC3)CC2=O)cc1 | 25000 nM | 
NC(=NN1CCOCC1)c1ccc(N2CCC3(CCN(C(=O)CCCC(=O)O)CC3)C2=O)cc1 | 4180 nM | 
CCCCOC(=O)N[C@@H](CCC(=O)N1CCC2(CC1)CCN(c1ccc(C(=N)NO)cc1)C2=O)C(=O)OCC |  | AUC [2]: 184 ng·h/mL
CN1C(=O)N(c2ccc(C(=N)N)cc2)CC12CCN(C(=O)CCCC(=O)O)CC2 | 1020 nM | 
CC(C)(COC(=O)N1CCC2(CC1)CC(=O)N(c1ccc(C(=N)N)cc1)C2)C(=O)O | 15000 nM | 
N=C(N)c1ccc(N2CCC3(CCN(CCCCC(=O)O)CC3)C2=O)cc1 | 7800 nM | 
CCOC(=O)CCNC(=O)N1CCC2(CC1)CCN(c1ccc(C(=N)NO)cc1)C2=O |  | clearance [7]: 5.12 mL/min/kg; CI [8]: 8.43 mL/min/kg; AUC [9]: 565 ng·h/mL
CCOC(=O)CCNC(=O)N1CCC2(CC1)CC(=O)N(c1ccc(C(=N)NO)cc1)C2 |  | AUC [2]: 95.6 ng·h/mL
CCOC(=O)COCC(=O)N1CCC2(CC1)CCN(c1ccc(C(=N)NO)cc1)C2=O |  | AUC [2]: 651 ng·h/mL; clearance [7]: 2.7 mL/min/kg; CI [8]: 3.28 mL/min/kg
CCNC(=N)c1ccc(N2CCC3(CCN(C(=O)CCCC(=O)O)CC3)C2=O)cc1 | 841 nM | 
N=C(N)c1ccc(N2CCC3(CCN(C(=O)CC(=O)O)CC3)C2=O)cc1 | 15800 nM | 
CCOC(=O)CCNC(=O)N1CCC2(CC1)C(=O)N(c1ccc(C(=N)NO)cc1)C(=O)N2C |  | AUC [2]: 60 ng·h/mL
CCOC(=O)CC(CC(=O)N1CCC2(CC1)CCN(c1ccc(C(=N)NO)cc1)C2=O)c1ccccc1 (centres undefined) |  | AUC [2]: 7.9 ng·h/mL
CCOC(=O)CCCC(=O)N1CCC2(CC1)CCN(c1ccc(C(=N)NO)cc1)C2=O |  | AUC [2]: 501 ng·h/mL; clearance [7]: 6.51 mL/min/kg; CI [8]: 6.44 mL/min/kg
N=C(N)c1ccc(N2CC3(CCN(C(=O)CCCCC(=O)O)CC3)CC2=O)cc1 | 7300 nM | 
N=C(N)c1ccc(N2CCC3(CCN(C(=O)NCCC(=O)O)CC3)C2=O)cc1 | 4 nM and 3.9 nM | IC50 [11]: > 50000 nM
CCCCOC(=O)N[C@@H](CCC(=O)N1CCC2(CC1)C(=O)N(c1ccc(C(=N)NO)cc1)C(=O)N2C)C(=O)OCC |  | F [13]: Not detected
N=C(N)c1ccc(N2CC3(CCN(C(=O)CCC(=O)O)CC3)CC2=O)cc1 | 10500 nM | 
N=C(N)c1ccc(N2CCC3(CCN(C(=O)CCC(=O)O)CC3)C2=O)cc1 | 5600 nM | 

Continued by falling IC50 [1], values first:

IC50 [1] | SMILES | also measured
751 nM | N=C(N)c1ccc(N2CC3(CCN(C(=O)CCCC(=O)O)CC3)NC2=O)cc1 | 
650 nM | N=C(N)c1ccc(N2CC3(CCN(C(=O)CCCC(=O)O)CC3)CC2=O)cc1 | 
430 nM | N=C(N)c1ccc(N2C(=O)CC3(CCN(C(=O)CCCC(=O)O)CC3)C2=O)cc1 | 
410 nM | N=C(N)c1ccc(N2C(=O)CC3(CCN(C(=O)NCCC(=O)O)CC3)C2=O)cc1 | 
400 nM | CN1C(=O)N(c2ccc(C(=N)N)cc2)CC12CCN(C(=O)NCCC(=O)O)CC2 | 
350 nM | N=C(N)c1ccc(N2CC3(CCN(C(=O)NCCC(=O)O)CC3)CC2=O)cc1 | 
329 nM | N=C(N)c1ccc(N2C(=O)NC3(CCN(C(=O)NCCC(=O)O)CC3)C2=O)cc1 | 
100 nM | CN1C(=O)N(c2ccc(C(=N)N)cc2)C(=O)C12CCN(C(=O)CCCC(=O)O)CC2 | 
90 nM | N=C(N)c1ccc(N2CCC3(CCN(C(=O)CC(CC(=O)O)c4ccccc4)CC3)C2=O)cc1 (centres undefined) | 
50 nM | CN1C(=O)N(c2ccc(C(=N)N)cc2)C(=O)C12CCN(C(=O)NC(CC(=O)O)c1ccccc1)CC2 (centres undefined) | 
32 nM | CN1C(=O)N(c2ccc(C(=N)N)cc2)C(=O)C12CCN(C(=O)CC(CC(=O)O)c1ccccc1)CC2 (centres undefined) | 
30 nM | CCCCOC(=O)N[C@@H](CCC(=O)N1CCC2(CC1)CC(=O)N(c1ccc(C(=N)N)cc1)C2=O)C(=O)O | 
21 nM | N=C(N)c1ccc(N2C(=O)NC3(CCN(C(=O)CCCC(=O)O)CC3)C2=O)cc1 | 
20 nM | CN1C(=O)N(c2ccc(C(=N)N)cc2)CC12CCN(C(=O)CC(CC(=O)O)c1ccccc1)CC2 (centres undefined) | 
17 nM | N=C(N)c1ccc(N2CCC3(CCN(C(=O)COCC(=O)O)CC3)C2=O)cc1 | IC50 [11]: > 50000 nM
16 nM | Cc1noc(C)c1S(=O)(=O)N[C@@H](CCC(=O)N1CCC2(CC1)C(=O)N(c1ccc(C(=N)N)cc1)C(=O)N2C)C(=O)O | 
5 nM | Cc1noc(C)c1S(=O)(=O)N[C@@H](CCC(=O)N1CCC2(CC1)CCN(c1ccc(C(=N)N)cc1)C2=O)C(=O)O | Bleeding time [3]: 890.6 s; Bleeding time [4]: 96.7 s; Bleeding time [5]: 562.5 s; Bleeding time [6]: 196.5 s
5 nM | C[C@H](CC(=O)O)CC(=O)N1CCC2(CC1)CCN(c1ccc(C(=N)N)cc1)C2=O | 
5 nM | C[C@H](CC(=O)O)NC(=O)N1CCC2(CC1)CCN(c1ccc(C(=N)N)cc1)C2=O | 
5 nM | CCCCOC(=O)N[C@@H](CCC(=O)N1CCC2(CC1)CCN(c1ccc(C(=N)N)cc1)C2=O)C(=O)O | 
4 nM | N=C(N)c1ccc(N2CCC3(CCN(C(=O)CCCC(=O)O)CC3)C2=O)cc1 | IC50 [10]: > 50000 nM; IC50 [11]: > 50000 nM; IC50 [12]: > 50000 nM
4 nM | C[C@@H](CC(=O)O)CC(=O)N1CCC2(CC1)CCN(c1ccc(C(=N)N)cc1)C2=O | 
4 nM | CC(CC(=O)O)NC(=O)N1CCC2(CC1)CCN(c1ccc(C(=N)N)cc1)C2=O (centres undefined) | 
2.38 nM | CCOC(=O)CCNC(=O)N[C@H]1CCN(c2ccc(C(=N)N)cc2)C1=O [ORBOFIBAN] | 
2 nM | Cc1ccc(S(=O)(=O)N[C@@H](CNC(=O)N2CCC3(CC2)C(=O)N(c2ccc(C(=N)N)cc2)C(=O)N3C)C(=O)O)cc1 | 
1.14 nM | CCOC(=O)COC1CCN(C(=O)[C@H](C)NC(=O)c2ccc(/C(N)=N/O)cc2)CC1 [SIBRAFIBAN] | IC50 [11]: > 50000 nM; IC50 [12]: > 50000 nM; IC50 [14]: > 50000 nM
